Screening data as filed in PubChem.
In the library only some 3.5% were active in any assay of this set; here they are far more common.
ABHD4 inh = inhibitors of mouse ABHD4. Q8VD66. purified mABHD4, FP-Rh probe fluorescence polarization. inhibition, % at 8.92 µM. actives 0.54% (n = 370,000);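 active = inhibition exceeding the mean over every tested compound plus 3 SD, cut at about 30% in these data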;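 also: 0% = plate median of compound wells and 100% = S159A mutant with DMSO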
Target sequence (Q8VD66 whole entry, looked up): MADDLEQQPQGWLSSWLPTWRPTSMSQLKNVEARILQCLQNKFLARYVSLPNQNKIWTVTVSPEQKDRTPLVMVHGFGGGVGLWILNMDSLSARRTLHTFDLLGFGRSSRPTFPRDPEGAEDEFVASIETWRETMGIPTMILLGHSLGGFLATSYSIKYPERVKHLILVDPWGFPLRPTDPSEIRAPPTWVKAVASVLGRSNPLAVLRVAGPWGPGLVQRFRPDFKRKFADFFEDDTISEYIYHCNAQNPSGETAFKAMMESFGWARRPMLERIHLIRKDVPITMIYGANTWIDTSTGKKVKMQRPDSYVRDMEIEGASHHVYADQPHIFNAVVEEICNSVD
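assay system = mABHD4 protein | compound dosing = single nominal dose of 8.92 µM, 0.89% DMSO final | read-out basis = percent inhibition of probe binding, normalized to plate controls | schedule = Enzyme–compound pre-incubation 45 min, then probe 60 min, both 25 °C | detection = fluorescence polarization, excitation 525 nm, emission 598 nm, BODIPY TMR filters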
HTRA1 inh = blocks human HTRA1 serine peptidase; AID 504803; actives 0.5% (n = 340,000); recombinant HTRA1, FP-rhodamine activity-based probe, fluorescence polarization; Q92743; inhibition, % at 5.96 µM; in the data active = inhibition above about 36%;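 also: 0% = enzyme with DMSO and 100% = wells lacking enzyme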
TCR-CD3 inh = inhibitors of human TCR-CD3 interaction; inhibition, % at 9.4 µM; actives 0.37% (n = 360,000); TAMRA-labeled TCR probe fluorescence, biochemical; in the data active = inhibition above about 19%;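 also: recombinant mutant TCR 2C K166C tagged with TAMRA read by polarization; 0% = receptor in buffer alone and 100% = receptor with positive control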
PRMT1 inh = PRMT1 (human) inhibition, primary screen. inhibition, % at 2.79 µM. actives 1.3% (n = 370,000). recombinant PRMT1, activity-based probe fluorescence polarization;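 active = inhibition above about 21% made by adding two undisclosed values, limit read from the data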
SIAE primary = inhibitors of human sialic acid acetylesterase SIAE; Q9HAT2; AID 1053197; actives 0.69% (n = 370,000); inhibition, % at 9.66 µM; SIAE FP-Rh probe binding, fluorescence polarization;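 active = inhibition above a cutoff: mean of compounds within the control limits plus 3 SD of those, cut at about 17% in these data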;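 also: 0% = plate median of compound wells and 100% = probe without SIAE protein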
rCAG RNA binder = molecules binding r(CAG) RNA repeats | r(CAG) RNA repeat, TO-PRO-1 dye displacement fluorescence | inhibition, % at 3 µM | actives 1.3% (n = 370,000);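 active = inhibition above the plate cutoff, the mean of all test compounds on that plate plus 3 SD, cut at about 35% in these data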;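 also: 0% = DMSO alone and 100% = 100 µM mitoxantrone as full dye displacement; higher means more dye released from RNA so lower well fluorescence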
PRMT1 inh conf = confirmation of human PRMT1 inhibitors | AID 687036 | shares compounds with PRMT1 inh | inhibition, % at 2.79 µM | actives 42% (n = 3,300) | recombinant His-PRMT1, activity-based probe fluorescence polarization;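 active = mean inhibition across replicates above the hit cutoff derived for the earlier primary screen, cut at about 22% in these data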
The depositor's hits bear a star.

What do the screens show for `CN(Cc1ccccc1C#N)S(=O)(=O)c1cccs1`?
ABHD4 inh: 0; HTRA1 inh: -1; TCR-CD3 inh: -4; PRMT1 inh: -2; SIAE primary: -5; rCAG RNA binder: 4

How did CCOC(=O)C1=NNC(C(=O)c2ccccc2)C1c1ccc(Cl)cc1 (stereo not drawn) do in these assays?
ABHD4 inh: -10; HTRA1 inh: -11; TCR-CD3 inh: -1; PRMT1 inh: 6; SIAE primary: -10; rCAG RNA binder: 1

What do the screens show for `O=C(Nc1ccc(F)cc1F)C1CCN(c2nnc(-n3cccc3)s2)CC1`?
ABHD4 inh: -3; PRMT1 inh: -2; SIAE primary: -1; rCAG RNA binder: 4

Results for CC(=Nc1cccc(C)c1)c1sc2ccccc2c1O ?
ABHD4 inh: 4; HTRA1 inh: -2; TCR-CD3 inh: 2; PRMT1 inh: 26*; SIAE primary: 7; rCAG RNA binder: 0; PRMT1 inh conf: 19

What do the screens show for `COc1ccc(/C=C2\SC(=S)N(N3C(=O)CCC3=O)C2=O)cc1O`?
ABHD4 inh: 5; HTRA1 inh: 2; TCR-CD3 inh: -2; PRMT1 inh: 49*; SIAE primary: 1; rCAG RNA binder: 14; PRMT1 inh conf: 1

What do the screens show for `O=C(Nc1ccc(Nc2ccccc2)cc1)c1ccc(Cl)cc1`?
ABHD4 inh: 7; HTRA1 inh: 11; TCR-CD3 inh: -1; PRMT1 inh: -2; SIAE primary: 11; rCAG RNA binder: 6

What do the screens show for `O=S1(=O)c2ccc(N3CCCC3)cc2Oc2ccccc2CN1Cc1cn(Cc2ccccc2C(F)(F)F)nn1`?
ABHD4 inh: 1; PRMT1 inh: 2; SIAE primary: 2; rCAG RNA binder: 16

How did CCc1c(O)nc(SCC(=O)Nc2ccc(Cl)cc2)n(-c2ccccc2)c1=O do in these assays?
ABHD4 inh: 7; HTRA1 inh: 3; TCR-CD3 inh: -7; PRMT1 inh: 38*; SIAE primary: 0; rCAG RNA binder: 10; PRMT1 inh conf: 35*

What do the screens show for `C=CCc1c(C)[nH]c(=S)c(C#N)c1C`?
ABHD4 inh: 6; HTRA1 inh: -14; TCR-CD3 inh: 6; PRMT1 inh: 32*; SIAE primary: -7; rCAG RNA binder: 6; PRMT1 inh conf: 53*

Results for c1ccc(Cn2c(SCC3CCCCC3)nnc2-c2cccnc2)cc1 ?
ABHD4 inh: -2; PRMT1 inh: 46*; SIAE primary: 2; rCAG RNA binder: -2; PRMT1 inh conf: -4

Results for COc1ccc(S(=O)(=O)N2CCOCC2)cc1NC(=O)CSc1nnc(C2CC2)n1C1CC1 ?
ABHD4 inh: 8; HTRA1 inh: 1; TCR-CD3 inh: 3; PRMT1 inh: 40*; SIAE primary: -6; rCAG RNA binder: 0; PRMT1 inh conf: 0

How did C[C@@H](CO)N(CCc1cn(Cc2ccccc2)nn1)S(=O)(=O)c1ccccc1Br do in these assays?
ABHD4 inh: 5; PRMT1 inh: 1; SIAE primary: -4; rCAG RNA binder: 1

How did O=C1CC(N2CCC(C(=O)N3CCCCC3)CC2)C(=O)N1 (stereo not drawn) do in these assays?
ABHD4 inh: -5; HTRA1 inh: 1; TCR-CD3 inh: -2; PRMT1 inh: 62*; SIAE primary: 3; rCAG RNA binder: 0; PRMT1 inh conf: 7

How did NS(=O)(=O)c1ccc(N=Nc2c(O)ccc3ccccc23)cc1 do in these assays?
ABHD4 inh: 4; HTRA1 inh: 11; TCR-CD3 inh: 4; PRMT1 inh: -9; SIAE primary: 13; rCAG RNA binder: 21

How did CN(C)c1ccc(C(=O)NC2CCCCN(Cc3ccc(Cl)cc3)C2=O)cc1 (stereo not drawn) do in these assays?
ABHD4 inh: 5; PRMT1 inh: -3; SIAE primary: 0; rCAG RNA binder: 2

How did Cc1ccccc1NC(=O)c1sc2nc(N3CCOCC3)c3c(c2c1N)CCCC3 do in these assays?
ABHD4 inh: 10; HTRA1 inh: -16; TCR-CD3 inh: 0; PRMT1 inh: 42*; SIAE primary: 2; rCAG RNA binder: 9; PRMT1 inh conf: 41*

How did O=[N+]([O-])c1cc(C(F)(F)F)ccc1NC1CCN(Cc2ccccc2)C1 (stereo not drawn) do in these assays?
ABHD4 inh: -2; HTRA1 inh: -5; TCR-CD3 inh: 0; PRMT1 inh: -3; SIAE primary: 8; rCAG RNA binder: -5
